# Measured values from ChEMBL document CHEMBL2040797, “Synthesis of benzimidazoles bearing oxadiazole nucleus as anticancer agents” (2012).
# Assays:
# Format in all cases: functional
# [1] = system: SNB-19; assay: Cytotoxicity against human SNB19 cells after 48 hrs by sulforhodamine B assay; details: SNB-19, 48 h
# How it was run: (§1)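 NCI 60-panel screen. Cells were grown in RPMI 1640 with 5% FBS and L-glutamine and plated at 5000–40,000 cells/well according to doubling time. They were preincubated 24 h at 37 °C, 5% CO2, then exposed 48 h to five 10-fold dilutions. Adherent cells were fixed with cold TCA, final 10%; suspension cells were fixed after settling. Cells were stained with 0.4% SRB and read at 515 nm. Tz/C/Ti growth curves gave GI50, TGI and LC50.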
# [2] = system: COLO 205; assay: Cytotoxicity against human COLO205 cells after 48 hrs by sulforhodamine B assay; details: COLO 205, 48 h; how it was run: as §1
# [3] = system: SF-539; assay: Cytotoxicity against human SF539 cells after 48 hrs by sulforhodamine B assay; details: SF-539, 48 h; how it was run: as §1
# [4] = system: HL-60(TB); assay: Cytotoxicity against human HL-60(TB) cells after 48 hrs by sulforhodamine B assay; details: HL-60, 48 h
# How it was run: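 NCI 60-panel five-dose assay. Cells are grown in RPMI 1640 with 5% FBS and L-glutamine. They are plated at 5000–40,000 cells/well according to doubling time and pre-incubated 24 h at 37 °C, 5% CO2. DMSO-stock compound is added at five 10-fold or ½-log dilutions for 48 h. Settled suspension cells are fixed, then SRB-stained and read at 515 nm. Percent growth is computed from time-zero, control and treated absorbances, and LC50 is taken where protein falls 50% below the starting level.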
# [5] = system: SF-539; assay: Growth inhibition of human SF539 cells at 10 uM after 48 hrs by sulforhodamine B assay; details: SF-539, 48 h, read-out: GI
# How it was run: (§2)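 NCI one-dose primary screen at 10 (printed mM) across the 60-line panel. Cells in RPMI 1640 with 5% FBS and 2 mM L-glutamine, plated at 5000–40,000 cells/well and incubated 24 h before dosing. Exposure 48 h at 37 °C, 5% CO2. Adherent cells were fixed with cold TCA, suspension cells fixed after settling. SRB stain, absorbance 515 nm. Reported as percent growth of treated cells relative to control.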
# [6] = system: HOP-92; assay: Growth inhibition of human HOP92 cells at 10 uM after 48 hrs by sulforhodamine B assay; details: HOP-92, 48 h, read-out: GI; how it was run: as §2
# [7] = system: SW-620; assay: Cytotoxicity against human SW620 cells after 48 hrs by sulforhodamine B assay; details: SW-620, 48 h; how it was run: as §1
# [8] = system: Malme-3M; assay: Growth inhibition of human MALME-3M cells at 10 uM after 48 hrs by sulforhodamine B assay; details: read-out: GI; how it was run: as §2
# [9] = system: A498; assay: Cytotoxicity against human A498 cells after 48 hrs by sulforhodamine B assay; details: A498, 48 h; how it was run: as §1
# [10] = system: HT-29; assay: Cytotoxicity against human HT-29 cells after 48 hrs by sulforhodamine B assay; details: HT-29, 48 h; how it was run: as §1
# [11] = system: BT-549; assay: Growth inhibition of human BT549 cells at 10 uM after 48 hrs by sulforhodamine B assay; details: BT-549, 48 h, read-out: GI; how it was run: as §2
# [12] = system: NCI-H460; assay: Cytotoxicity against human NCI-H460 cells after 48 hrs by sulforhodamine B assay; details: NCI-H460, 48 h; how it was run: as §1
# [13] = system: MDA-MB-231; assay: Cytotoxicity against human MDA-MB-231 cells after 48 hrs by sulforhodamine B assay; details: MDA-MB-231, 48 h; how it was run: as §1
# [14] = system: 786-0; assay: Growth inhibition of human 786-0 cells at 10 uM after 48 hrs by sulforhodamine B assay; details: 786-0, 48 h, read-out: GI; how it was run: as §2
# [15] = system: MOLT-4; assay: Growth inhibition of human MOLT4 cells at 10 uM after 48 hrs by sulforhodamine B assay; details: MOLT-4, 48 h, read-out: GI; how it was run: as §2
# [16] = system: HCT-15; assay: Cytotoxicity against human HCT15 cells after 48 hrs by sulforhodamine B assay; details: HCT-15, 48 h; how it was run: as §1
# [17] = system: SF-295; assay: Growth inhibition of human SF295 cells at 10 uM after 48 hrs by sulforhodamine B assay; details: SF-295, 48 h, read-out: GI; how it was run: as §2
# [18] = system: OVCAR-4; assay: Growth inhibition of human OVCAR4 cells at 10 uM after 48 hrs by sulforhodamine B assay; details: OVCAR-4, 48 h, read-out: GI; how it was run: as §2
# [19] = system: Malme-3M; assay: Cytotoxicity against human MALME-3M cells after 48 hrs by sulforhodamine B assay; how it was run: as §1
# [20] = system: UO-31; assay: Cytotoxicity against human UO31 cells after 48 hrs by sulforhodamine B assay; details: UO-31, 48 h
# How it was run: (§3)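 NCI 60 panel five-dose screen. Cells in RPMI 1640 with 5% FBS and 2 mM L-glutamine, plated at 5000–40,000 cells/well and preincubated 24 h. Compounds were tested at five 10-fold concentrations (0.01–100) for 48 h at 37 °C, 5% CO2. Cells were fixed with TCA and stained with SRB, absorbance 515 nm. GI50, TGI and LC50 were taken from % growth curves against time-zero and control.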
# [21] = system: SK-MEL-28; assay: Growth inhibition of human SK-MEL-28 cells at 10 uM after 48 hrs by sulforhodamine B assay; details: SK-MEL-28, 48 h, read-out: GI
# How it was run: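 NCI-60 single-dose screen. Cells grown in RPMI 1640 with 5% FBS and L-glutamine, plated at 5000–40,000 cells/well by doubling time, and preincubated 24 h at 37 °C, 5% CO2. Compound stocks in DMSO, added at one concentration, then incubated 48 h. Adherent cells fixed with cold TCA (10% final), stained with 0.4% SRB, dye solubilized in 10 mM Tris base, A515 read. Reported as percent growth relative to untreated control.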
# [22] = system: SK-MEL-2; assay: Growth inhibition of human SK-MEL-2 cells at 10 uM after 48 hrs by sulforhodamine B assay; details: SK-MEL-2, 48 h, read-out: GI; how it was run: as §2
# [23] = system: SR; assay: Cytotoxicity against human SR cells after 48 hrs by sulforhodamine B assay; how it was run: as §1
# [24] = system: UACC-62; assay: Cytotoxicity against human UACC62 cells after 48 hrs by sulforhodamine B assay; details: UACC-62, 48 h; how it was run: as §3
# [25] = read-out: LC50 (the source's name)
smiles,measurement,setting,value
O=C(CCc1nnc(-c2ccc(Cl)cc2Cl)o1)c1nc2ccccc2[nH]1,GI50,[1],17.4 µM
same,TGI,[1],100 µM
same,CC50,[1]; [25],100 µM
same,GI50,[2],2.66 µM
same,TGI,[2],7.08 µM
same,CC50,[2]; [25],100 µM
same,GI50,[3],10.5 µM
same,TGI,[3],39.6 µM
same,CC50,[3]; [25],100 µM
same,GI50,[4],2.23 µM
same,TGI,[4],19.3 µM
same,CC50,[4]; [25],100 µM
same,inhibition of growth at 10 µM,[5],4.76%
same,inhibition of growth at 10 µM,[6],93.3%
same,GI50,[7],3.46 µM
same,TGI,[7],16.3 µM
same,CC50,[7]; [25],74.3 µM
same,inhibition of growth at 10 µM,[8],20.7%
same,GI50,[9],1.53 µM
same,TGI,[9],10.1 µM
same,CC50,[9]; [25],100 µM
same,GI50,[10],3.77 µM
same,TGI,[10],55.1 µM
same,CC50,[10]; [25],100 µM
same,inhibition of growth at 10 µM,[11],43.6%
same,GI50,[12],4.99 µM
same,TGI,[12],28.6 µM
same,CC50,[12]; [25],100 µM
same,GI50,[13],2.68 µM
same,TGI,[13],42.6 µM
same,CC50,[13]; [25],100 µM
same,inhibition of growth at 10 µM,[14],26.2%
same,inhibition of growth at 10 µM,[15],79.3%
same,GI50,[16],5.13 µM
same,TGI,[16],48.6 µM
same,CC50,[16]; [25],100 µM
same,inhibition of growth at 10 µM,[17],40.5%
same,inhibition of growth at 10 µM,[18],41.2%
same,GI50,[19],13 µM
same,TGI,[19],52.6 µM
same,CC50,[19]; [25],100 µM
same,GI50,[20],6.71 µM
same,TGI,[20],32.9 µM
same,CC50,[20]; [25],100 µM
same,inhibition of growth at 10 µM,[21],17.3%
same,inhibition of growth at 10 µM,[22],40.6%
same,GI50,[23],2.63 µM
same,TGI,[23],15.2 µM
same,CC50,[23]; [25],100 µM
same,GI50,[24],3.34 µM
same,TGI,[24],27.8 µM
same,CC50,[24]; [25],100 µM
